Data published in ChEMBL document CHEMBL2375304, “Synthesis and anticancer activity of novel 2-pyridyl hexahyrocyclooctathieno[2,3-d]pyrimidine derivatives” (2013).

Key:
Assay type in all cases: functional
[1] = test system: MDA-MB-468; assay: Growth inhibition of human MDA-MB-468 cells after 48 hrs by Sulforhodamine B assay; conditions: MDA-MB-468, 48 h
In short: (§1)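 Cells were preincubated 24 h at 37 °C, 5% CO2, and a time-zero plate was TCA-fixed. Five concentrations were made by serial dilution from a DMSO stock (400-fold the top concentration) and incubated 48 h. Adherent cells were fixed with 10% final TCA and suspension cells with 16%. Plates were stained with 0.4% SRB and read at 515 nm. GI50 is the concentration giving 50% reduction in net protein increase versus control.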

[2] = test system: BT-549; assay: Growth inhibition of human BT549 cells after 48 hrs by Sulforhodamine B assay; conditions: BT-549, 48 h
In short: (§2)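 Five-concentration SRB assay using 10-fold or ½-log serial dilutions from a DMSO stock. Exposure is 48 h at 37 °C in 5% CO2 after 24 h preincubation. TCA fixation is followed by SRB staining and a reading at 515 nm. Percentage growth is computed from time-zero, control and treated absorbances. GI50 is the concentration where [(Ti−Tz)/(C−Tz)]×100 = 50, read from the plot against log concentration.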

[3] = test system: Hs-578T; assay: Growth inhibition of human Hs578T cells after 48 hrs by Sulforhodamine B assay; in short: as §2
[4] = test system: MCF7; assay: Growth inhibition of human MCF7 cells after 48 hrs by Sulforhodamine B assay; conditions: MCF7, 48 h; in short: as §2
[5] = test system: DU-145; assay: Growth inhibition of human DU145 cells after 48 hrs by Sulforhodamine B assay; conditions: DU-145, 48 h; in short: as §2
[6] = test system: A498; assay: Growth inhibition of human A498 cells after 48 hrs by Sulforhodamine B assay; conditions: A498, 48 h; in short: as §2
[7] = test system: OVCAR-8; assay: Growth inhibition of human OVCAR8 cells after 48 hrs by Sulforhodamine B assay; conditions: OVCAR-8, 48 h; in short: as §1
[8] = test system: SK-MEL-5; assay: Growth inhibition of human SK-MEL-5 cells after 48 hrs by Sulforhodamine B assay; conditions: SK-MEL-5, 48 h; in short: as §1
[9] = test system: SNB-75; assay: Growth inhibition of human SNB75 cells after 48 hrs by Sulforhodamine B assay; conditions: SNB-75, 48 h; in short: as §1
[10] = test system: SW-620; assay: Growth inhibition of human SW620 cells after 48 hrs by Sulforhodamine B assay; conditions: SW-620, 48 h; in short: as §1
[11] = test system: HT-29; assay: Growth inhibition of human HT-29 cells after 48 hrs by Sulforhodamine B assay; conditions: HT-29, 48 h; in short: as §2
[12] = Growth inhibition of human HCC2998 cells after 48 hrs by Sulforhodamine B assay; conditions: HCC 2998, 48 h; in short: as §2
[13] = test system: NCI-H460; assay: Growth inhibition of human NCI-H460 cells after 48 hrs by Sulforhodamine B assay; conditions: NCI-H460, 48 h; in short: as §1
[14] = test system: HOP-92; assay: Growth inhibition of human HOP92 cells after 48 hrs by Sulforhodamine B assay; conditions: HOP-92, 48 h; in short: as §2
[15] = test system: NCI-H226; assay: Growth inhibition of human NCI-H226 cells after 48 hrs by Sulforhodamine B assay; conditions: NCI-H226, 48 h; in short: as §1
[16] = test system: MOLT-4; assay: Growth inhibition of human MOLT4 cells after 48 hrs by Sulforhodamine B assay; conditions: MOLT-4, 48 h; in short: as §1
[17] = test system: CCRF-CEM; assay: Growth inhibition of human CCRF-CEM cells after 48 hrs by Sulforhodamine B assay; in short: as §2

Row | Compound | GI50 [1] [µM] | GI50 [2] [µM] | GI50 [3] [µM] | GI50 [4] [µM] | GI50 [5] [µM] | GI50 [6] [µM] | GI50 [7] [µM] | GI50 [8] [µM] | GI50 [9] [µM] | GI50 [10] [µM] | GI50 [11] [µM] | GI50 [12] [µM] | GI50 [13] [µM] | GI50 [14] [µM] | GI50 [15] [µM] | GI50 [16] [µM] | GI50 [17] [µM]
1 | O=c1[nH]c(-c2ccccn2)nc2sc3c(c12)CCCCCC3 | 1.66 | 5.62 | 6.46 | 2.45 | 6.76 | 1.32 | 4.37 | 2.95 | 85.1 | 4.9 | 7.76 | 26.3 | 1.91 | 3.89 | > 100 | 2.4 | 0.912
2 | CN1CCN(c2nc(-c3ccncc3)nc3sc4c(c23)CCCCCC4)CC1 | 5.25 | 6.31 | 2.29 | 6.61 | 12.6 | 1.05 | 12.3 | 7.94 | 1.38 | 12 | 4.79 | 3.89 | 13.5 | 0.661 | 10.5 | 3.8 | 8.13
